In ChEMBL document CHEMBL4145685, “Development of Second-Generation CDK2 Inhibitors for the Prevention of Cisplatin-Induced Hearing Loss” (J Med Chem, 2018):
Converted amounts (≈) assume the structure as drawn. The source made the active and inactive calls.

Experiments:
[1] = Protection against cisplatin-induced cell death in neonatal mouse HEI-OC1 cells assessed as reduction in caspase-3/7 activity; format: functional
Spiral organ of cochlea [2] = assay: Protection against cisplatin-induced toxicity in P3 mouse cochlear explants assessed as increase in outer hair cell count incubated for 24 hrs by phalloidin staining based confocal microscopy; format: functional, tissue-based
CDK2/Cyclin A2 = CDK2/Cyclin A2 (Homo sapiens, UniProt P24941); assay: Inhibition of C-terminal His6-tagged human full length CDK2/N-terminal GST-tagged human full length Cyclin A using histone H1 and [gamma-32P]-ATP incubated for 30 mins by phosphorimage based assay; format: protein-complex assay
Spiral organ of cochlea [3] = assay: Protection against cisplatin-induced toxicity in P3 mouse cochlear explants assessed as increase in outer hair cell count at 150 nM incubated for 24 hrs by phalloidin staining based confocal microscopy; format: functional, tissue-based
In short: (§1)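 P3 FVB mouse cochleae were cultured on filters in DMEM with 1% FBS and 50 μg/mL ampicillin, 37 °C, 5% CO2, for 1 d. They were pretreated with compound 1 h, then given cisplatin 150 μM plus compound for 1 d. Fixed in 4% PFA, phalloidin-stained, confocal imaged. OHCs counted per 160 μm; medium-only = full protection, cisplatin-only = none.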

Spiral organ of cochlea [4] = assay: Protection against cisplatin-induced toxicity in P3 mouse cochlear explants assessed as increase in outer hair cell count at 100 to 500 nM incubated for 24 hrs by phalloidin staining based confocal microscopy; format: functional, tissue-based; in short: as §1
[5] = target: Glycogen synthase kinase-3 beta (Homo sapiens) (UniProt P49841); assay: Inhibition of human full length GSK3beta expressed in mammalian expression system at 1 uM
In short: (§2)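 Competition binding screen at 1 μM over a 468-kinase panel. Kinases were T7-phage-tagged (grown in E. coli BL21-derived host) or produced in HEK-293 cells with DNA tags. They bound to immobilized biotinylated ligand beads with compound for 1 h at room temperature in SeaBlock/PBS/Tween/DTT buffer. Eluted kinase was quantified by qPCR.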

[6] = target: Cyclin-dependent kinase 7 (Homo sapiens) (UniProt P50613); assay: Inhibition of human full length CDK7 expressed in mammalian expression system at 1 uM; in short: as §2
[7] = target: Glycogen synthase kinase-3 alpha (Homo sapiens) (UniProt P49840); assay: Inhibition of human full length GSK3alpha expressed in bacterial expression system at 1 uM; in short: as §2
[8] = Solubility of the compound in citrate phosphate buffered saline incubated for 18 hrs by UV spectroscopy; format: physicochemical; conditions: buffer
In short: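 A 10 mM DMSO stock was diluted into buffer and held 18 h at room temperature. It was then filtered and mixed 1:1 with 1-propanol. UV spectrum (250–500 nm) AUC was compared with a reference of stock in 1-propanol/isotonic citrate PBS. Triplicate.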

Mus musculus [9] = assay: Protection against cisplatin-induced ototoxicity in adult FVB mouse assessed as hearing thresholds at 32 kHz dosed at 50 uM administered to each left ear by transtympanic injection dosed 1 hr before cisplatin injection and measured after 15 days; format: functional, organism-based
In short: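 P30 FVB mice under isoflurane received 5 μL compound in PBS + 0.5% DMSO into the left ear by transtympanic 33-gauge cannula; vehicle controls matched. Cisplatin i.p. 1 h later; one regimen added a second injection 24 h after cisplatin. Left-ear closed-field ABR thresholds at 8, 16, 32 kHz were taken before treatment and at day 15. Threshold shift is reported as mean ± SEM, paired 2-tailed t-test. Mice losing <10% bodyweight were excluded.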

Mus musculus [10] = assay: Protection against cisplatin-induced ototoxicity in adult FVB mouse assessed as reduction in outer hair cell loss in middle basal turn at 32 kHz dosed at 50 uM administered to each left ear by transtympanic injection dosed 1 hr before cisplatin injection and measured after 15 days; format: functional, organism-based
In short: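 After day-15 ABR, cochleae were harvested from transtympanically dosed, cisplatin-treated adult FVB mice. Organ of Corti was stained with phalloidin, anti-parvalbumin and DAPI. OHCs were counted per 160 μm in the 32-kHz (middle basal turn) region. Mean ± SEM, paired 2-tailed t-test.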

Mus musculus [11] = assay: Toxicity in adult FVB mouse at 2 to 50 uM dosed to each left ear by transtympanic injection after 15 days; format: organism-based; conditions: in vivo, other, 360 h
In short: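 Adult FVB mice, blinded and randomized, received transtympanic left-ear 2, 10 or 50 μM compound or vehicle (PBS + 0.5% DMSO, 5 μL). Dosing was a single injection, or two injections 24 h apart in one series. Three to four mice per group. ABRs were recorded at 8, 16, 32 kHz after 15 days.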

Mus musculus [12] = assay: Protection against cisplatin-induced ototoxicity in adult FVB mouse assessed as reduction in auditory brainstem response threshold elevation by measuring ABR threshold shits at 32 kHz dosed at 50 uM administered to each left ear by transtympanic injection dosed 1 hr before cisplatin injection and measured after 15 days; format: functional
In short: (§3)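 P30 FVB mice under isoflurane got a single 5 μL transtympanic injection (50 μM in saline with 0.5% DMSO, or vehicle) into the left ear. Cisplatin was given i.p. 1 h later. Closed-field left-ear ABR thresholds were taken before treatment and at day 15. Shift is post minus pre. Mice losing <10% bodyweight were excluded. Mean ± SEM, paired 2-tailed t-test.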

Mus musculus [13] = assay: Protection against cisplatin-induced ototoxicity in adult FVB mouse assessed as reduction in auditory brainstem response threshold elevation by measuring ABR threshold shits at 16 kHz dosed at 50 uM administered to each left ear by transtympanic injection dosed 1 hr before cisplatin injection and measured after 15 days; format: functional; in short: as §3
[14] = Mus musculus, HEI-OC1, read-out: EC50

Sequence of Glycogen synthase kinase-3 alpha (Homo sapiens) (P49840 2-483 limits assumed): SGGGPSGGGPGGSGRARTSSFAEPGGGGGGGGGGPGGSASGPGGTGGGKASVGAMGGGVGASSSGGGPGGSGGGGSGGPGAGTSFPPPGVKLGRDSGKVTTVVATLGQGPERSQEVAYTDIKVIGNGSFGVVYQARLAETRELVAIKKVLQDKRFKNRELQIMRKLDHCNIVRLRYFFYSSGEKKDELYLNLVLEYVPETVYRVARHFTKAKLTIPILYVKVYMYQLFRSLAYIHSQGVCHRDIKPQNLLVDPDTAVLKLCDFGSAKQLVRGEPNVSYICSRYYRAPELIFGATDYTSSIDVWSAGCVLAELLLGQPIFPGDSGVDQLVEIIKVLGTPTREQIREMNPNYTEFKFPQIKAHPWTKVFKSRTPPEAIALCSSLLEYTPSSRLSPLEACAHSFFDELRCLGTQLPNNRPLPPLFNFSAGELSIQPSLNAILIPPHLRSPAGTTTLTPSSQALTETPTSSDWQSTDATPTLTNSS
Sequence of Glycogen synthase kinase-3 beta (Homo sapiens) (P49841 whole entry, looked up): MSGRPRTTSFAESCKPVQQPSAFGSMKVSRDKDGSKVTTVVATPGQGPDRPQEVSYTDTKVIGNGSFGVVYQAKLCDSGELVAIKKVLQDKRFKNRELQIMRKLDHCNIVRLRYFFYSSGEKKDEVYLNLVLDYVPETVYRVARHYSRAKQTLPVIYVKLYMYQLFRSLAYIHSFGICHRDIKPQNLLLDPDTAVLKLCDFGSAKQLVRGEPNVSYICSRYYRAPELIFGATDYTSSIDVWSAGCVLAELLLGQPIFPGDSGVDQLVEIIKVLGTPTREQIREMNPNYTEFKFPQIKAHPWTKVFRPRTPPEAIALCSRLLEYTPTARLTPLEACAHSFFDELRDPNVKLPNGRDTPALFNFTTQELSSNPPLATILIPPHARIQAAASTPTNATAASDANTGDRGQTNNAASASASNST
Sequence of Cyclin-dependent kinase 7 (Homo sapiens) (P50613 whole entry): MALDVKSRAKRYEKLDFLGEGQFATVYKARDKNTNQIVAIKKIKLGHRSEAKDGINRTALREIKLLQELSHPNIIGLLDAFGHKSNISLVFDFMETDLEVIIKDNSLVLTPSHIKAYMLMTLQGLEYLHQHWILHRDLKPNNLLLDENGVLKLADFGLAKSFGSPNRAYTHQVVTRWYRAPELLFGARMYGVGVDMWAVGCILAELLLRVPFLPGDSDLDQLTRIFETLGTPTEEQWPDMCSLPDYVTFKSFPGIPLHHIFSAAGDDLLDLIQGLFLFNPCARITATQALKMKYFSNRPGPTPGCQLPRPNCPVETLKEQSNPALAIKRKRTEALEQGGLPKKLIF

| SMILES | EC50 [1, 14] | EC50 [1] | other results |
| --- | --- | --- | --- |
| O=C(NC1CCNCC1)c1n[nH]cc1NC(=O)c1c(F)cc(F)cc1F | > 30.9 µM | – | – |
| NS(=O)(=O)c1ccc(CCNc2nccc(-c3ccccn3)n2)cc1 | – | Not Active | – |
| CCn1cc(NC(=O)c2c(F)cccc2F)c(C(=O)NCC(C)C)n1 | – | Not Active | – |
| COc1ccc2c(c1)/C(=C/c1cnc[nH]1)C(=O)N2 [SU-9516] | 1.59 µM | – | EC50 (Spiral organ of cochlea [2]): 6 µM |
| Cc1[nH]nc(C(N)=O)c1NC(=O)c1cc(F)cc(Br)c1 | – | Not Active | – |
| CCn1cc(NC(=O)c2ccc(COCC(F)(F)F)cc2)c(C(=O)NCC(C)C)n1 | 6.75 µM | – | IC50 (CDK2/Cyclin A2): > 10 µM |
| CCCNC(=O)c1c(NC(=O)c2ccccc2Cl)cnn1C | – | Not Active | – |
| CCCNC(=O)c1c(NC(=O)c2cc(S(=O)(=O)N(C)C)c(Cl)cc2Cl)cnn1C | – | Not Active | – |
| O=C(NCC1CC1)c1n[nH]cc1NC(=O)c1c(F)cccc1F | 0.044 µM | – | Activity (Spiral organ of cochlea [3]): inactive |
| Cc1ccc(-c2ccnc(NCC(C)n3nc(C)cc3C)n2)c(C)n1 (configuration not stated) | – | Not Active | – |
| CC[C@H](CO)Nc1nc(NCc2ccccc2O)c2ncn(C(C)C)c2n1 [OLOMOUCINE II] | 0.595 µM | – | EC50 (Spiral organ of cochlea [2]): 3 µM |
| CCCNC(=O)c1c(NC(=O)c2ccc(Cl)cc2Cl)cnn1C | – | Not Active | – |
| Cn1cc(NC(=O)c2c(Cl)cccc2Cl)c(C(=O)NC2CCN(C(=O)c3c(Cl)cccc3Cl)CC2)n1 | > 49.4 µM | – | IC50 (CDK2/Cyclin A2): > 10 µM |
| Cc1[nH]nc(C(N)=O)c1NC(=O)c1cc(F)c(F)c(F)c1 | – | Not Active | – |
| CN(Cc1nccn1Cc1ccccc1)c1nccc(-c2ccccn2)n1 | – | Not Active | – |
| NS(=O)(=O)c1ccc(CNc2nccc(-c3ccccn3)n2)cc1 | – | Not Active | – |
| c1ccc(Nc2nccc(-c3ccccn3)n2)cc1 | – | Not Active | – |
| CCn1cc(NC(=O)c2ccc(Cl)cc2Cl)c(C(=O)Nc2ccccc2)n1 | 31.1 µM | – | IC50 (CDK2/Cyclin A2): > 10 µM |
| Cc1nc(-c2ccnc(N)n2)cn1Cc1c(Cl)cccc1Cl | – | Not Active | – |
| O=C(NC1CCNCC1)c1n[nH]cc1NC(=O)c1c(Cl)cccc1Cl | – | – | Activity (Spiral organ of cochlea [4]): inactive; inhibition [5]: Active; inhibition [6]: Active; inhibition [7]: Active |
| Cn1ncc(NC(=O)c2ccc(Cl)cc2Cl)c1C(=O)NCc1ccco1 | – | Not Active | – |
| N[C@H]1CC[C@H](NC(=O)c2n[nH]cc2NC(=O)c2c(F)cccc2F)CC1 | > 33.5 µM | – | – |
| CN[C@@H]1CCN(C(=O)c2ccc(Nc3ncc(F)c(-c4cnc(C)n4C(C)C)n3)cc2)C1 | – | Not Active | – |
| CCCNC(=O)c1c(NC(=O)c2cc(S(=O)(=O)N3CCCC3)c(Cl)cc2Cl)cnn1C | – | Not Active | – |
| O=C(Cc1ccccc1)Nc1c[nH]nc1C(=O)Nc1ccc(F)cc1 | > 32.7 µM | – | – |
| NS(=O)(=O)c1ccc(N/N=C2\C(=O)Nc3ccc(Br)cc32)cc1 | 0.127 µM | – | EC50 (Spiral organ of cochlea [2]): 1 µM |

| SMILES | EC50 [1, 14] | EC50 [1] | other results |
| --- | --- | --- | --- |
| Cn1cc(NC(=O)c2ccc(Cl)cc2Cl)c(C(=O)NCCc2ccco2)n1 | – | Not Active | – |
| CC(C)CNC(=O)c1c(NC(=O)c2ccc(COCC(F)(F)C(F)F)cc2)cnn1C | – | Not Active | – |
| O=C(N[C@H]1CCCNC1)c1n[nH]cc1NC(=O)c1c(F)cccc1F | > 37.9 µM | – | – |
| Cc1[nH]nc(C(N)=O)c1NC(=O)C(C)NC(=O)c1ccc(Cl)cc1 (configuration not stated) | – | Not Active | – |
| CCC(Nc1nccc(-c2ccccn2)n1)c1ccc(S(C)(=O)=O)cc1 (configuration not stated) | – | Not Active | – |
| O=C(NC1CCCCC1)c1n[nH]cc1NC(=O)c1c(F)cccc1F | > 27.3 µM | – | – |
| CCn1cc(NC(=O)c2ccccc2Cl)c(C(=O)NCC(C)C)n1 | – | Not Active | – |
| O=C(NC1CCN(C(=O)c2c(Cl)cccc2Cl)CC1)c1n[nH]cc1NC(=O)c1c(Cl)cccc1Cl | 0.459 µM | – | Activity (Spiral organ of cochlea [3]): inactive; IC50 (CDK2/Cyclin A2): 0.76 µM |
| CNC(=O)c1nn(C)cc1NC(=O)c1ccccc1Cl | – | Not Active | – |
| Cn1ncc(NC(=O)c2n[nH]cc2Cl)c1C(=O)N1CCCCC1 | – | Not Active | – |
| Cc1ncc(-c2ccnc(Nc3ccc(S(C)(=O)=O)cc3)n2)n1C(C)C [AZD-5438] | – | – | solubility [8]: 68.8 µM (≈ 25.6 µg/mL); Activity (Mus musculus [9]): Active; Activity (Mus musculus [10]): Active; Activity (Mus musculus [11]): Non-Toxic; Activity (Mus musculus [12]): 14 dB; inhibition [5]: Active; inhibition [6]: Active; inhibition [7]: Active |
| Cn1ncc(NC(=O)c2ccccc2Cl)c1C(=O)N1CCCCC1 | – | Not Active | – |
| N#Cc1ccc2c(c1)/C(=C1/C=CC(CN3CCOCC3)=CN1)C(=O)N2 | 3.63 µM | – | EC50 (Spiral organ of cochlea [2]): 15 µM |
| O=C(Nc1ccc(F)cc1)c1n[nH]cc1NC(=O)c1c(F)cccc1F | – | – | Activity (Spiral organ of cochlea [3]): inactive |
| O=C(Nc1ccc(F)cc1)c1n[nH]cc1NC(=O)C1CCCCC1 | > 32.2 µM | – | – |
| O=C(NC1CCNCC1)c1n[nH]cc1NC(=O)c1c(F)cccc1F | 22.5 µM | – | – |
| O=C(N[C@H]1CC[C@H](O)CC1)c1n[nH]cc1NC(=O)c1c(F)cccc1F | – | – | Activity (Spiral organ of cochlea [3]): Active; Activity (Mus musculus [13]): 10 dB; Activity (Mus musculus [10]): inactive; Activity (Mus musculus [11]): Non-Toxic; inhibition [5]: Active; inhibition [6]: Active; inhibition [7]: Active |
| CCn1ccnc1CN(C)c1nccc(-c2ccc(C)nc2C)n1 | – | Not Active | – |
| CCn1cc(NC(=O)c2ccc(Cn3cc(Cl)cn3)cc2)c(C(=O)NC2CCCC2)n1 | 5.04 µM | – | IC50 (CDK2/Cyclin A2): > 10 µM |
| Cc1cc(Br)ccc1C(=O)Nc1c(C(N)=O)n[nH]c1C | – | Not Active | – |
| Cc1[nH]nc(C(N)=O)c1NC(=O)c1ccc(OCC2CC2)cc1 | – | Not Active | – |
| O=C1Cc2c([nH]c3ccc(Br)cc23)-c2ccccc2N1 [KENPAULLONE] | 0.349 µM | – | EC50 (Spiral organ of cochlea [2]): 0.15 µM; inhibition [5]: Active; inhibition [6]: Active; inhibition [7]: Active |
| Cc1ccc(C(=O)Nc2c(C(=O)N(C)C)nn(C)c2C)cc1 | – | Not Active | – |
| COc1cccc(F)c1C(=O)Nc1c[nH]nc1C(=O)NC1CCNCC1 | > 37.2 µM | – | – |
| O=C(Nc1c[nH]nc1C(=O)Nc1ccc(F)cc1)c1ccccc1 | > 33.2 µM | – | – |
